Results gathered from unrelated publications.
Compare with care: the assays were run in different laboratories.
Sample: plasma

The AUC(0-t) of `O=C1CCC(N2Cc3cc(C4CCN(Cc5ccccc5)CC4)ccc3C2=O)C(=O)N1` (stereo not shown) is reported as 309 ng·h/mL (male Sprague-Dawley rat; intravenous, 1 mg/kg).
`CCN(CC)Cc1ccc2cc(COC(=O)Nc3ccc(C(=O)NO)cc3)ccc2c1` has an AUC(0-t) of 8490 ng·h/mL (male Sprague-Dawley rat; oral, 10 mg/kg).
With `COc1ccc(N(Cc2csc(-c3ccccc3)n2)C(=O)CCCCCC(=O)NO)cc1` the AUC(0-t) was 18.4 ng·h/mL (female Sprague-Dawley rat; oral, 30 mg/kg).
The AUC(0-t) of `COc1nc(-c2cccc(-c3ccccc3)c2C)ccc1CNCCNC(=O)CCCCCCCCCCC(=O)N1CCN(CCNC(=O)c2cc3c(=O)n4cccc(C)c4nc3n(CCc3cccs3)c2=N)CC1` is reported as 257 ng·h/mL (male Sprague-Dawley rat; oral, 40 mg/kg).
With `C[C@H]1Oc2cc(cnc2N)-c2c(nn(C)c2C#N)CN(C)C(=O)c2ccc(F)cc21` the AUC(0-t) was 24800 ng·h/mL (male Sprague-Dawley rat; oral, 50 mg/kg, single dose).
`C[C@H]1[C@@H](O)O[C@@H]2O[C@@]3(C)CC[C@H]4[C@H](C)CC[C@@H]1[C@@]24OO3` has an AUC(0-t) of 234 ng·h/mL (male Sprague-Dawley rat; oral, 10 mg/kg).
`C1=C/COCc2cc(ccc2OCCN2CCCC2)Nc2nccc(n2)-c2cccc(c2)COC/1` gave an AUC(0-t) of 3120 ng·h/mL (male Sprague-Dawley rat; oral, 36 mg/kg).
`Nc1ccn([C@@H]2O[C@H](CO)[C@@H](O)C2(F)F)c(=O)n1` gave an AUC(0-t) of 160000 ng·h/mL (male Sprague-Dawley rat; intravenous, 5 mg/kg).
`COc1cc(-c2cc(C(C)=O)n3ccccc23)c(OC)cc1Cn1ccnc1` has an AUC(0-t) of 4280 ng·h/mL (male Sprague-Dawley rat; intravenous, 5 mg/kg).
The AUC(0-t) of `CC[C@@H]([C@H](C)O)n1ncn(-c2ccc(N3CCN(c4ccc(OC[C@@H]5CO[C@@](Cn6cncn6)(c6ccc(F)cc6F)C5)cc4)CC3)cc2)c1=O` is reported as 6550 ng·h/mL (Sprague-Dawley rat; oral, 40 mg/kg).
For `CCCCC(=O)Nc1ccc(-c2ccc3ncn(CCC)c(=O)c3c2)cn1`, the AUC(0-t) was 2560 ng·h/mL (male rat; intravenous, 2.5 mg/kg).
The AUC(0-t) of `Cn1c(=O)c2[nH]cnc2n(C)c1=O` is reported as 53800 ng·h/mL (male Sprague-Dawley rat; intravenous, 22.5 mg/kg).
With `CCCc1nc2c(C)cc(-c3nc4ccccc4n3C)cc2n1Cc1ccc(-c2ccccc2C(=O)O)cc1` the AUC(0-t) was 1940 ng·h/mL (male Sprague-Dawley rat; oral, 8 mg/kg, single dose).
`C[C@@]12C[C@@]3(O)O[C@@H](O1)[C@]1(COC(=O)c4ccccc4)[C@H]3C[C@@]12O[C@@H]1O[C@H](CO)[C@@H](O)[C@H](O)[C@H]1O` has an AUC(0-t) of 3.74 ng·h/mL (male Sprague-Dawley rat; oral, 80 mg/kg).
For `Cc1ccc2c(c1)C(=O)[C@]1(O)CCN(c3ccc4nc(C)ccc4c3)C1=N2.Cl`, the AUC(0-t) was 17 µM·h (female rat; subcutaneous, 40 mg/kg, multiple doses, once daily).
`CONC(=O)c1cccc2c1cc(C)n2-c1nc2c(c(NCc3ccccc3)n1)CCCN2` gave an AUC(0-t) of 20.1 ng·h/mL (male Sprague-Dawley rat; intravenous, 1 mg/kg, single dose).
